Among the data in ChEMBL document CHEMBL4257474, “Antiproliferative activity of novel isatinyl/indanyl nitrones (INs) as potential spin trapping agents of free radical intermediates” (Medchemcomm, 2018) are EC50, Activity and IC50 values, retold here.

Each structure is given as a SMILES string. Activity calls are given as the source filed them. No cut-off for these calls is given here.

The nature of assay [1]: Antioxidant activity assessed as DPPH free radical scavenging after 10 mins by UV-vis spectrophotometric analysis. It is filed as functional. In short, it runs like this:
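DPPH and test compound mixed in ethanol at five concentrations, 1.15 × 10^-6 to 9.10 × 10^-6 mol L^-1. After 10 min in the dark, absorbance at 517 nm was read against ethanol blank. RSA% = [(A0 − Ai)/A0] × 100. EC50 (concentration giving 50% radical inhibition) was derived from the RSA% values. BHT was the reference over the same range. Triplicate.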

The subject of assay [2] is K562. Briefly: Antiproliferative activity against human K562 cells at 3 to 200 uM after 3 days by MTT assay. It is filed as functional, cell-based. The method, boiled down:
(§1)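 K562 leukemia cells were seeded at 20000 cells per mL in medium with 10% FBS, penicillin/streptomycin and 2 mM glutamine, at 37 °C and 5% CO2. Compounds were diluted from 40 mM DMSO stocks and applied at 3–200 µM for 3 days. MTT was added for 2 h, then lysis in 50% DMF/20% SDS pH 4.7 for 16 h, and A570 read. Proliferation was expressed as % of untreated cells; IC50 calculated. Three independent experiments in triplicate.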
For orientation: Formazan colour is commonly taken as a measure of viable cells.

Assay [3] in a line: Antioxidant activity assessed as DPPH free radical scavenging at 6.25 x 10^-6mol/L after 10 mins by UV-vis spectrophotometric analysis relative to control. It is filed as functional. The method, boiled down: (§2)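 Ethanolic DPPH was added to the compound in ethanol at the stated concentration, within a five-level series of 1.15 × 10^-6 to 9.10 × 10^-6 mol L^-1. After 10 min in the dark, absorbance was read at 517 nm against absolute ethanol. Scavenging was expressed as RSA% = [(A0 − Ai)/A0] × 100, with A0 the absorbance without compound. BHT served as reference. Triplicate.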

A short description of assay [4]: Antioxidant activity assessed as DPPH free radical scavenging at 4 x 10^-6mol/L after 10 mins by UV-vis spectrophotometric analysis relative to control. It is filed as functional. In short, it runs like this: as §2
In general terms: DPPH is a stable violet radical that fades when it is reduced.

The subject of assay [5] is HOS-TE85. Briefly: Antiproliferative activity against human HOSTE85 cells at 3 to 200 uM after 3 days by MTT assay. It is filed as functional, cell-based. The method, boiled down:
(§3)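 Osteosarcoma cells were seeded at 4000 per well 6 h before treatment in medium with 10% FBS, penicillin/streptomycin and 2 mM glutamine, at 37 °C and 5% CO2. Compounds came from 40 mM DMSO stocks and were tested at 3–200 µM for 3 days. MTT was added for 2 h and formazan dissolved in 50% DMF/20% SDS pH 4.7 for 16 h. A570 was read versus untreated control; IC50 calculated. Three independent experiments in triplicate.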

The subject of assay [6] is K562. Briefly: Antiproliferative activity against human K562 cells after 3 days by MTT assay. It is filed as functional, cell-based. In short, it runs like this:
as §1

Assay [7] relates to MG-63. Kind of assay: Antiproliferative activity against human MG63 cells at 3 to 200 uM after 3 days by MTT assay. It is filed as functional, cell-based. In short, it runs like this: as §3
A short description of assay [8]: Antioxidant activity assessed as DPPH free radical scavenging at 9.10 x 10^-6mol/L after 10 mins by UV-vis spectrophotometric analysis relative to control. It is filed as functional. In short, it runs like this: as §2
The nature of assay [9]: Antioxidant activity assessed as DPPH free radical scavenging at 2.45 x 10^-6mol/L after 10 mins by UV-vis spectrophotometric analysis relative to control. It is filed as functional. In short, it runs like this:
as §2

The nature of assay [10]: Antioxidant activity assessed as DPPH free radical scavenging at 1.15 x 10^-6mol/L after 10 mins by UV-vis spectrophotometric analysis relative to control. It is filed as functional. The method, boiled down:
as §2

The test system of assay [11] is MG-63. Kind of assay: Antiproliferative activity against human MG63 cells after 3 days by MTT assay. It is filed as functional, cell-based. As to conditions: MG-63, 72 h. In short, it runs like this: as §3
In assay [12] the test system is HOS-TE85. Kind of assay: Antiproliferative activity against human HOSTE85 cells after 3 days by MTT assay. It is filed as functional, cell-based. As to conditions: HOS-TE85, 72 h. The method, boiled down: as §3

For the molecule `C/[N+]([O-])=C1\CCc2ccccc21`, the EC50 (commonly the concentration that produces a half-maximal response) in assay [1] came out at 1300 nM. The result with K562 [2], in the assay on HOS-TE85 [5], in the assay on K562 [6] and with MG-63 [7] was inactive. Besides, the Activity in assay [3] is 60%; in assay [4] it was 1.1%; in assay [8] it was 78%.

For `[O-]/[N+](Cc1ccccc1)=C1/CCc2ccccc21`, the Activity in assay [9] is 1.2%; in assay [3], 70%; in assay [4], 1.3%; in assay [10], 1.1%; in assay [8], 79%. The EC50 in assay [1] was 1200 nM. Also, the result in the assay on K562 [2], in the assay with HOS-TE85 [5], with K562 [6] and in the assay with MG-63 [7] was inactive.

For the molecule `O=C1Nc2ccccc2/C1=[N+](\[O-])Cc1ccccc1`, the values for the half-inhibitory concentration (IC50) in the assay on MG-63 [11] and in the assay with HOS-TE85 [12] were 77000 nM and 32000 nM, respectively. The Activity in [9] was found to be 1.1%; in assay [3] it was 1.2%; in [4] it was 1.2%; in assay [10], 1.1%; in [8] it was 78%. For the same molecule, the EC50 in [1] is 1800 nM. Moreover, the result in the assay with K562 [6] was inactive.

Regarding `Cc1cc(C(C)(C)C)c(O)c(C(C)(C)C)c1` [BUTYLATED HYDROXYTOLUENE], the Activity came to 4.6% in [9], 23% in assay [3], 11.7% in assay [4] and 27% in assay [8]. The EC50 in assay [1] was determined as 3800 nM.

As to `C/[N+]([O-])=C1\CCc2cc(F)ccc21`, the EC50 in [1] amounted to 1800 nM. Besides, the result in the assay with K562 [2], in the assay with HOS-TE85 [5], in the assay with K562 [6] and in the assay on MG-63 [7] was inactive. For the same molecule, the Activity in assay [3] is 1.2%; in assay [4], 1.1%; in [8], 79%.

As to `O=C1Nc2ccc([N+](=O)[O-])cc2/C1=[N+](\[O-])Cc1ccccc1`, the values for the concentration for half-maximal inhibition (IC50) with MG-63 [11] and in the assay with HOS-TE85 [12] were 77000 nM and 32000 nM, respectively. Besides, the concentration giving a half-maximal response (EC50) in assay [1] amounted to 1000 nM. The Activity worked out at 67% in [3], 60% in [4] and 80% in assay [8]. Moreover, the outcome with K562 [6] was inactive.

In the case of `CN1C(=O)/C(=[N+](/[O-])Cc2ccccc2)c2ccccc21`, the IC50 – broadly, the point on the concentration scale where inhibition reaches its midpoint – in the assay on MG-63 [11] is 77000 nM; in the assay with K562 [6] (K562, 72 h), 78000 nM. The Activity was determined as 60% in assay [9]; 70% in assay [3]; 68% in assay [4]; 1.2% in [10]; 79% in [8]. Also, the concentration giving a half-maximal response (EC50) in assay [1] was 600 nM.

Take `O=C1Nc2ccccc2/C1=[N+](\[O-])c1ccccc1`: the Activity in [9] was 1.2%; in [3] it was 69%; in assay [4], 1.2%; in [10], 1.1%; in assay [8], 80%. The half-maximal effective concentration (EC50) in [1] was determined as 1300 nM. Besides, the outcome in the assay with K562 [2], in the assay with HOS-TE85 [5], in the assay on K562 [6] and in the assay with MG-63 [7] was inactive.

For the molecule `C/[N+]([O-])=C1\C(=O)Nc2ccc([N+](=O)[O-])cc21`, the EC50 in [1] was determined as 1200 nM. The Activity in [3] is 72%; in assay [4] it was 1.1%; in assay [8] it was 79%. Also, in the assay with K562 [6], the result was inactive. Moreover, in the assay with HOS-TE85 [12], half-maximal inhibition (IC50) required 32000 nM.
